Measurements: ChEMBL document CHEMBL4177551, “Bioactive Triterpenoids from the Twigs of Chaenomeles sinensis” (J Nat Prod, 2017)

Legend:
[1] = Cytotoxicity in rat C6 cells assessed as cell viability at 20 uM incubated for 24 hrs by MTT assay relative to untreated control; type: cell-based; conditions: read-out: Activity
Outline: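 C6 glioma cells were seeded at 1 × 10^5 cells/well. After 24 h, medium was switched to serum-free DMEM and compounds were added at 20 μM for 24 h. Viability was read by MTT and expressed as % of untreated cells. Values are means ± SD of three independent experiments.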

SK-MEL-2 = assay: Cytotoxicity against human SK-MEL-2 cells assessed as inhibition of cell growth by SRB assay; type: functional, cell-based
Outline: (§1)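 Human tumour lines A549, SK-OV-3, SK-MEL-2 and HCT15 (from ATCC) were tested by sulforhodamine B assay. IC50 is the concentration giving 50% inhibition of cell growth. Cisplatin served as positive control.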

SK-OV-3 = assay: Cytotoxicity against human SKOV3 cells assessed as inhibition of cell growth by SRB assay; type: functional, cell-based; outline: as §1
A549 = assay: Cytotoxicity against human A549 cells assessed as inhibition of cell growth by SRB assay; type: functional, cell-based; outline: as §1
HCT-15 = assay: Cytotoxicity against human HCT15 cells assessed as inhibition of cell growth by SRB assay; type: functional, cell-based; outline: as §1
C6 = assay: Neuroprotective activity in rat C6 cells assessed as induction of nerve growth factor secretion at 20 uM incubated for 24 hrs by ELISA method relative to untreated control; type: functional
Outline: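 C6 glioma cells seeded at 1 × 10^5 cells/well and cultured 24 h. They were then switched to serum-free DMEM with compound at 20 μM for a further 24 h. NGF secreted into the conditioned medium was quantified by ELISA and expressed as percent of untreated control (100%). Mean ± SD of three independent experiments.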

[2] = Cytotoxicity in mouse BV2 cells assessed as cell viability at 20 uM incubated for 24 hrs by MTT assay relative to untreated control; type: cell-based, BV-2; conditions: read-out: Activity
Outline: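 BV2 cells in the LPS-stimulated NO assay (LPS 100 ng/mL, 24 h) were exposed to 20 μM compound. Viability was read by MTT assay and expressed as percent. Mean ± SD of three independent experiments.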

BV-2 = assay: Anti-inflammatory in mouse BV2 cells assessed as inhibition of LPS-induced nitric oxide production pre-incubated before LPS challenge for 24 hrs by Griess reagent based assay; type: functional, cell-based
Outline: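 BV2 microglia seeded at 4 × 10^4 cells/well, treated with or without graded compound concentrations, then stimulated with LPS (100 ng/mL) for 24 h. Nitrite in the medium was measured with Griess reagent (0.1% N-1-naphthylethylenediamine dihydrochloride, 1% sulfanilamide, 5% phosphoric acid), 1:1 with supernatant for 10 min, A570. Quantified against a sodium nitrite standard. IC50 = concentration giving 50% inhibition of NO production.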

Structure (SMILES) | viability at 24 h, 20 µM [1] | IC50 (SK-MEL-2) | IC50 (SK-OV-3) | IC50 (A549) | IC50 (HCT-15) | Activity (C6) | viability at 24 h, 20 µM [2] | IC50 (BV-2)
C=C(C)[C@@H]1CC[C@]2(C(=O)O)CC[C@]3(C)[C@H](CC[C@@H]4[C@@]5(C)CC[C@H](OC(=O)/C=C/c6ccc(O)c(O)c6)C(C)(C)[C@@H]5CC[C@]43C)[C@@H]12 | 95% | > 10 µM | > 10 µM | 9.9 µM | > 10 µM | 355.7% | – | –
C=C(C)[C@@H]1CC[C@]2(C(=O)O)CC[C@]3(C)[C@H](CC[C@@H]4[C@@]5(C)CC[C@H](OC(=O)/C=C\c6ccc(O)c(O)c6)C(C)(C)[C@@H]5CC[C@]43C)[C@@H]12 | – | 6.7 µM | 7.5 µM | 0.9 µM | 3.8 µM | – | 35.3% | 13.4 µM
CC1(C)CC[C@]2(C(=O)O)CC[C@]3(C)C(=CC[C@@H]4[C@@]5(C)C[C@@H](O)[C@@H](O)C(C)(C)[C@@H]5CC[C@]43C)[C@@H]2C1 | – | – | – | – | – | – | 87% | 21.6 µM
C=C(C)[C@@H]1CC[C@]2(CO)CC[C@]3(C)[C@H](CC[C@@H]4[C@@]5(C)CC[C@H](OC(=O)/C=C\c6ccc(O)c(O)c6)C(C)(C)[C@@H]5CC[C@]43C)[C@@H]12 | – | 2 µM | 8.4 µM | > 10 µM | > 10 µM | – | – | –
COc1cc(/C=C\C(=O)O[C@H]2[C@H](O)C[C@]3(C)[C@H]4CC=C5[C@H]6[C@](C(=O)O)(CC[C@@H](C)[C@@]6(C)O)CC[C@@]5(C)[C@]4(C)CC[C@H]3C2(C)C)ccc1O | – | – | – | – | – | – | 111% | 37.1 µM
C=C(C)[C@@H]1CC[C@]2(CO)CC[C@]3(C)[C@H](CC[C@@H]4[C@@]5(C)CC[C@H](OC(=O)/C=C/c6ccc(O)c(O)c6)C(C)(C)[C@@H]5CC[C@]43C)[C@@H]12 | – | 2.9 µM | 9 µM | > 10 µM | > 10 µM | – | – | –
C=C(C)[C@@H]1CC[C@]2(C(=O)O)CC[C@]3(C)[C@H](CC[C@@H]4[C@@]5(C)C[C@@H](O)[C@H](O)C(C)(C)[C@@H]5CC[C@]43C)[C@@H]12 [ALPHITOLIC ACID] | – | – | – | – | – | – | 71% | 14.5 µM
C=C(C)[C@@H]1CC[C@]2(C(=O)O)CC[C@]3(C)[C@H](CC[C@@H]4[C@@]5(C)CC[C@H](O)C(C)(C)[C@@H]5CC[C@]43C)[C@@H]12 [BETULINIC ACID] | 77.3% | > 10 µM | > 10 µM | 3.1 µM | 8.7 µM | 177.6% | 59.6% | 4.5 µM
C[C@H]1[C@H](C)CC[C@]2(C(=O)O)CC[C@]3(C)C(=CC[C@@H]4[C@@]5(C)C[C@@H](O)[C@H](O)C(C)(C)[C@@H]5CC[C@]43C)[C@H]12 [COROSOLIC ACID] | – | – | – | – | – | – | 100% | 47.1 µM
C=C(C)[C@@H]1CC[C@]2(CO)CC[C@]3(C)[C@H](CC[C@@H]4[C@@]5(C)CC[C@H](O)[C@](C)(CO)[C@@H]5CC[C@]43C)[C@@H]12 [ILEKUDINOL C] | – | > 10 µM | > 10 µM | 5.1 µM | > 10 µM | – | 88% | 25.5 µM
CC1(C)CC[C@]2(C(=O)O)CC[C@]3(C)C(=CC[C@@H]4[C@@]5(C)C[C@@H](O)[C@H](O)C(C)(C)[C@@H]5CC[C@]43C)[C@@H]2C1 [MASLINIC ACID] | – | – | – | – | – | – | 30.4% | 17.8 µM
CCCCC/C=C/C(=O)CCc1ccc(O)c(OC)c1 [SHOGAOL] | 126% | – | – | – | – | 168.6% | – | –
CNC(=N)NCCC[C@H](N)C(=O)O [TILARGININE] | – | – | – | – | – | – | 114% | 21.8 µM
C[C@@H]1CC[C@]2(C(=O)O)CC[C@]3(C)C(=CC[C@@H]4[C@@]5(C)C[C@@H](O)[C@H](O)C(C)(C)[C@@H]5CC[C@]43C)[C@@H]2[C@]1(C)O [TOMENTIC ACID] | 100% | – | – | – | – | 167.4% | – | –
